ChEMBL document CHEMBL2151029, “Synthesis of N-(5-chloro-6-(quinolin-3-yloxy)pyridin-3-yl)benzenesulfonamide derivatives as non-TZD peroxisome proliferator-activated receptor γ (PPARγ) agonist” (Eur J Med Chem, 2012)

Experiments:
[1] = biological target: T1, Peroxisome proliferator-activated receptor gamma (Homo sapiens) (UniProt P37231); test: Agonist activity at human PPARgamma receptor expressed in HEK293 cells at 10 uM relative to PPARgamma full agonist at 1 uM
T1 sequence (whole entry): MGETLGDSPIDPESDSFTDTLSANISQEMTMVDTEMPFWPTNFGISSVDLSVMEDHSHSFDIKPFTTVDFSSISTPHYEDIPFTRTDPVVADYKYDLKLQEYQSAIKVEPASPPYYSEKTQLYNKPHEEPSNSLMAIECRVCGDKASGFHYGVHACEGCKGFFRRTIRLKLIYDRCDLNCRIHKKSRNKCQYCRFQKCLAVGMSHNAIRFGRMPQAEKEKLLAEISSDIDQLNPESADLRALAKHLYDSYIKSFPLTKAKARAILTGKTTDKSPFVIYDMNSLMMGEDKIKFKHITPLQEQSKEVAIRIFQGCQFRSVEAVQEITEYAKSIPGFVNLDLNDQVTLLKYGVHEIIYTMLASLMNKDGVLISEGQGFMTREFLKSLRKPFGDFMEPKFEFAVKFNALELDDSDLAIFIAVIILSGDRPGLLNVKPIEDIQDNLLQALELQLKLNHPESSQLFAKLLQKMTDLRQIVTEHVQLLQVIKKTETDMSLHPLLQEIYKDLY

[2] = biological target: T2, Peroxisome proliferator-activated receptor gamma (Mus musculus) (UniProt P37238); test: Agonist activity at PPARgamma receptor in mouse 3T3-L1 cells assessed as adipogenesis at 20 ug/mL relative to insulin; format: functional, cell-based
T2 sequence (whole entry): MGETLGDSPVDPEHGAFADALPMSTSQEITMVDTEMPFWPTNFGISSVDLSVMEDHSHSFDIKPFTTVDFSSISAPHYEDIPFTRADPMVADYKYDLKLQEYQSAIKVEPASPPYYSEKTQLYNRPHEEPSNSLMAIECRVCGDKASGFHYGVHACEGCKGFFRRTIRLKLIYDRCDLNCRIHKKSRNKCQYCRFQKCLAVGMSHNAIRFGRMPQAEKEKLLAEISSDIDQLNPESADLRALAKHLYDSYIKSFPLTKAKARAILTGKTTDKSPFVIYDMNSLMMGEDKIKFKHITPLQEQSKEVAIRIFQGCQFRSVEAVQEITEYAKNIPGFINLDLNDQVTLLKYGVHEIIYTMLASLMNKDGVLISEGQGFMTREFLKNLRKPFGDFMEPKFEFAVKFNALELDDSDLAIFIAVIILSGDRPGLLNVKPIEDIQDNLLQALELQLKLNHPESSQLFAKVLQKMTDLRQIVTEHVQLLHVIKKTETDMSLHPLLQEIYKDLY
In short: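 3T3-L1 cells were treated with compound at 20 µg/ml in the presence of insulin and adipogenesis was measured. The response to a potent PPARγ full agonist at 1 µM was set as 100%. Emax (%) is the maximal adipogenic activity with test compound.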

Mus musculus [3] = test: Antihyperglycemic activity in db/db mouse assessed as plasma glucose reduction at 5 mg/kg administered BID for 10 days relative to control; format: functional; design: scale not given: the % may be the effect or the level left
In short: (§1)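 Male db/db mice, 5 to 7 weeks old and bred in-house, were fed a chow diet and dosed b.i.d. for 10 days. Plasma glucose and body weight gain were assessed at the end of the study.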

[4] = AUC (0 to 8 hrs) in db/db mouse at 100 mg/kg, po; format: ADME, organism-based; design: time < 8 hr, dose 100 mg/kg, route oral; conditions: plasma
In short: (§2)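 Female db/db mice received a single 100 mg/kg oral dose as a suspension in 0.5% CMC and Tween 80 (10 mL/kg), n = 4 per time point. Blood was drawn at 0.08 to 8.0 h and plasma was kept at -80 °C. Compound levels were measured by HPLC. Parameters came from non-compartmental analysis: Cmax and Tmax read directly, λz from terminal log-linear regression, T1/2 = 0.693/λz.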

[5] = Drug excretion in db/db mouse assessed as elimination rate constant at 100 mg/kg, po; format: ADME, organism-based; design: dose 100 mg/kg, route oral; conditions: in vivo
In short: as §2

[6] = Terminal elimination half life in db/db mouse at 100 mg/kg, po; format: ADME, organism-based; design: dose 100 mg/kg, route oral; conditions: in vivo, read-out: beta t1/2 (converted)
In short: as §2

[7] = Tmax in db/db mouse at 100 mg/kg, po; format: ADME, organism-based; design: dose 100 mg/kg, route oral; conditions: in vivo
In short: as §2

Mus musculus [8] = test: Volume of distribution in db/db mouse at 100 mg/kg, po; format: ADME, organism-based; design: dose 100 mg/kg, route oral; conditions: in vivo
In short: as §2

[9] = Cmax in db/db mouse at 100 mg/kg, po; format: ADME, organism-based; design: dose 100 mg/kg, route oral; conditions: in vivo
In short: as §2

[10] = Clearance in db/db mouse at 100 mg/kg, po; format: ADME, organism-based; design: dose 100 mg/kg, route oral; conditions: in vivo
In short: as §2

Mus musculus [11] = test: Antihyperglycemic activity in db/db mouse assessed as plasma glucose reduction at 50 mg/kg administered BID for 10 days relative to control; format: functional; design: scale not given: the % may be the effect or the level left
In short: as §1

Mus musculus [12] = test: Toxicity in db/db mouse assessed as body weight gain at 50 mg/kg administered BID relative to control; format: organism-based; design: dose 50 mg/kg; conditions: in vivo
In short: as §1

SMILES | Emax [1] [%] | Emax [2] [%] | further results
Cc1ccccc1S(=O)(=O)Nc1cnc(Oc2cnc3ccccc3c2)c(Cl)c1 | 43 | 95 | 
CN(CCOc1ccc(CC2SC(=O)NC2=O)cc1)c1ccccn1 (stereo not given) [ROSIGLITAZONE] |  |  | Activity (Mus musculus [3]): 52%
COc1ccc(OC)c(S(=O)(=O)Nc2cnc(Oc3cnc4ccccc4c3)c(Cl)c2)c1 | 71 | 54 | 
O=S(=O)(Nc1cnc(Oc2cnc3ccccc3c2)c(Cl)c1)c1ccc(C(F)(F)F)cc1Cl | 86 | 57 | 
COc1ccc(S(=O)(=O)Nc2cnc(Oc3cnc4ccccc4c3)c(Cl)c2)cc1OC | 93 | 60 | Activity (Mus musculus [11]): 40%; AUC(0-t) at 8 h [4]: 146000 ng·h/mL; Activity (Mus musculus [12]): 9%; k el [5]: 6.39e-05 s⁻¹; half-life [6]: 2.99 h; Tmax [7]: 0.25 h; Vd (Mus musculus [8]): 1.23 L/kg; Cmax [9]: 33900 ng/mL; CL/F [10]: 4.67 mL/min/kg
Cc1ccc(S(=O)(=O)Nc2cnc(Oc3cnc4ccccc4c3)c(Cl)c2)c(C)c1 | 31 | 67 | 

Now from value to compound, other results behind:

Emax [1] [%] | Emax [2] [%] | SMILES | further results
62 | 80 | O=S(=O)(Nc1cnc(Oc2cnc3ccccc3c2)c(Cl)c1)c1cccc(F)c1 | 
50 | 75 | O=S(=O)(Nc1cnc(Oc2cnc3ccccc3c2)c(Cl)c1)c1cccc(C(F)(F)F)c1 | 
36 | 90 | Cc1cccc(S(=O)(=O)Nc2cnc(Oc3cnc4ccccc4c3)c(Cl)c2)c1 | 
39 | 51 | O=S(=O)(Nc1cnc(Oc2cnc3ccccc3c2)c(Cl)c1)c1ccc(F)cc1Cl | 
86 | 95 | O=S(=O)(Nc1cnc(Oc2cnc3ccccc3c2)c(Cl)c1)c1ccc(F)c(F)c1 | AUC(0-t) at 8 h [4]: 25400 ng·h/mL; k el [5]: 0.000108 s⁻¹; half-life [6]: 1.76 h; Tmax [7]: 0.5 h; Vd (Mus musculus [8]): 4.78 L/kg; Cmax [9]: 8330 ng/mL; CL/F [10]: 31.2 mL/min/kg
32 | 56 | O=S(=O)(Nc1cnc(Oc2cnc3ccccc3c2)c(Cl)c1)c1ccc(F)cc1F | 
56 | 35 | O=S(=O)(Nc1cnc(Oc2cnc3ccccc3c2)c(Cl)c1)c1ccc(Cl)c(Cl)c1 | 
83 | 73 | Cc1cc(F)ccc1S(=O)(=O)Nc1cnc(Oc2cnc3ccccc3c2)c(Cl)c1 | 
28 | 56 | O=S(=O)(Nc1cnc(Oc2cnc3ccccc3c2)c(Cl)c1)c1ccc(F)c(Cl)c1 | 
